Test results taken from ChEMBL document CHEMBL1124370 (1989).
One block for each compound: values may come before it. Calls of active or inactive are those of the source. No cut-off for these calls is given here.

Legend:
[1] = target: Aldo-keto reductase family 1 member B1 (Bos taurus) (UniProt P16116); assay: Inhibition of aldose reductase in partially purified bovine lens preparation at 10e-6 M.
Method in brief: (§1)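 Aldose reductase partially purified from bovine lens, with the final chromatographic step of the earlier preparation omitted. Assay run in duplicate with test compound at 1 × 10^-6 M or 1 × 10^-7 M. Reported as % inhibition of enzymatic activity.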

[2] = test system: Rattus norvegicus; assay: In vivo inhibition of galactitol accumulation in the sciatic nerves of rat at a dose of 100 mg/kg/day; NS=not significant; type: functional, organism-based; settings: Sciatic nerve
[3] = test system: Rattus norvegicus; assay: […] inhibition of sorbitol accumulation in rat sciatic nerves at 10e-5 M concentration; type: functional, Sciatic nerve
Method in brief: (§2)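 Sciatic nerves were taken from male Sprague-Dawley rats (200–250 g) after CO2 euthanasia. Nerves were incubated 3 h at 37 °C under 95% air/5% CO2 in Hank's salts buffer, pH 7.4, with 50 mM glucose and (0–5)×10^-5 M compound, in triplicate. Nerve sorbitol was measured spectrofluorometrically in duplicate, and the read-out was % inhibition of sorbitol accumulation.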

[4] = test system: Rattus norvegicus; assay: […] inhibition of sorbitol accumulation in rat sciatic nerves at 10e-6 M concentration; NS=not significant; type: functional; settings: Sciatic nerve; method in brief: as §2
[5] = test system: Rattus norvegicus; assay: In vivo inhibition of galactitol accumulation in the diaphragm of rat at a dose of 100 mg/kg/day; type: functional
[6] = test system: Rattus norvegicus; assay: In vivo inhibition of galactitol accumulation in the diaphragm of ratat a dose of 75 mg/kg/day; type: functional
[7] = test system: Rattus norvegicus; assay: In vivo inhibition of galactitol accumulation in the sciatic nerves of rat at a dose of 25 mg/kg/day; type: functional; settings: Sciatic nerve
[8] = test system: Rattus norvegicus; assay: In vivo inhibition of sorbitol accumulation in rat sciatic nerves at 10e-6 M concentration; type: functional, Sciatic nerve; method in brief: as §2
[9] = test system: Rattus norvegicus; assay: In vivo inhibition of galactitol accumulation in the diaphragm of rat. at a dose of 25 mg/kg/day; NS =not significant; type: functional, organism-based
[10] = test system: Rattus norvegicus; assay: In vivo inhibition of galactitol accumulation in the sciatic nerves of rat at a dose of 75 mg/kg/day; type: functional; settings: Sciatic nerve
[11] = target: Aldo-keto reductase family 1 member B1 (Bos taurus) (UniProt P16116); assay: Inhibition of aldose reductase in partially purified bovine lens preparation at 10e-7 M concentration; method in brief: as §1
[12] = test system: Rattus norvegicus; assay: In vivo inhibition of sorbitol accumulation in rat sciatic nerves at 5*10e-5 M concentration; type: functional, Sciatic nerve; settings: in the assay text read “In vitro” for “In vivo”; method in brief: as §2
[13] = test system: Rattus norvegicus; assay: In vivo inhibition of galactitol accumulation in the diaphragm of rat. at a dose of 56 mg/kg/day; NS=not significant; type: functional, organism-based
[14] = test system: Rattus norvegicus; assay: In vivo inhibition of galactitol accumulation in the sciatic nerves of rat at a dose of 55 mg/kg/day; NS=not significant; type: functional, organism-based; settings: Sciatic nerve
[15] = target: Aldo-keto reductase family 1 member B1 (Bos taurus) (UniProt P16116); assay: […] inhibition of aldose reductase in partially purified bovine lens preparation at 10e-6 M concentration
Method in brief: (§3)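 Enzyme partially purified from bovine lens by a published method, with the final chromatographic step omitted. Test compound was added at 1×10^-6 or 1×10^-7 M. Assays were run in duplicate, and the read-out was % inhibition of enzymatic activity.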

[16] = target: Aldo-keto reductase family 1 member B1 (Bos taurus) (UniProt P16116); assay: […] inhibition of aldose reductase in partially purified bovine lens preparation at 10e-7 M concentration; method in brief: as §3
[17] = test system: Rattus norvegicus; assay: […] inhibition of sorbitol accumulation in rat sciatic nerves at 5*10e-6 M concentration; type: functional, Sciatic nerve; settings: in the assay text read “In vitro” for “In vivo”
Method in brief: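 Sciatic nerves from male Sprague-Dawley rats (200–250 g), removed after CO2 euthanasia, incubated ex vivo for 3 h at 37 °C under 95% air/5% CO2 in Hank's salts buffer, pH 7.4, with 50 mM glucose and 5 × 10^-6 M test compound. Triplicate incubations; nerve sorbitol measured in duplicate by spectrofluorometric assay. Reported as % inhibition of sorbitol accumulation.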

[18] = test system: Rattus norvegicus; assay: In vivo inhibition of galactitol accumulation in the sciatic nerves of rat at a dose of 56 mg/kg/day; NS=not significant; type: functional, organism-based; settings: Sciatic nerve
[19] = test system: Rattus norvegicus; assay: In vivo inhibition of galactitol accumulation in the diaphragm of rat at a dose of 48 mg/kg/day; type: functional
[20] = test system: Rattus norvegicus; assay: In vivo inhibition of galactitol accumulation in the diaphragm of rat at a dose of 57 mg/kg/day; type: functional
[21] = test system: Rattus norvegicus; assay: In vivo inhibition of galactitol accumulation in the diaphragm of rat at a dose of 97 mg/kg/day; type: functional
[22] = test system: Rattus norvegicus; assay: In vivo inhibition of galactitol accumulation in the sciatic nerves of rat at a dose of 57 mg/kg/day; type: functional; settings: Sciatic nerve
[23] = test system: Rattus norvegicus; assay: In vivo inhibition of galactitol accumulation in the sciatic nerves of rat at a dose of 97 mg/kg/day; type: functional; settings: Sciatic nerve
[24] = test system: Rattus norvegicus; assay: In vivo inhibition of galactitol accumulation in the sciatic nerves of rat at a dose of 46 mg/kg/day; NS=not significant; type: functional, organism-based; settings: Sciatic nerve
[25] = test system: Rattus norvegicus; assay: […] inhibition of sorbitol accumulation in rat sciatic nerves at 10e-5 M concentration; NS=not significant; type: functional; settings: Sciatic nerve; method in brief: as §2
[26] = test system: Rattus norvegicus; assay: In vivo inhibition of galactitol accumulation in the diaphragm of rat at a dose of 46 mg/kg/day; NS =not significant; type: functional, organism-based
[27] = test system: Rattus norvegicus; assay: In vivo inhibition of galactitol accumulation in the diaphragm of rat vat a dose of 6 mg/kg/day; type: functional
[28] = test system: Rattus norvegicus; assay: In vivo inhibition of galactitol accumulation in the sciatic nerves of rat at a dose of 6 mg/kg/day; type: functional; settings: Sciatic nerve
[29] = test system: Rattus norvegicus; assay: In vivo inhibition of galactitol accumulation in the sciatic nerves of ratat a dose of 51 mg/kg/day; NS=not significant; type: functional, organism-based; settings: Sciatic nerve
[30] = test system: Rattus norvegicus; assay: In vivo inhibition of galactitol accumulation in the diaphragm of rat at a dose of 51 mg/kg/day; type: functional
[31] = test system: Rattus norvegicus; assay: In vivo inhibition of galactitol accumulation in the sciatic nerves of rat at a dose of 107 mg/kg/day; type: functional; settings: Sciatic nerve
[32] = test system: Rattus norvegicus; assay: In vivo inhibition of galactitol accumulation in the diaphragm of rat at a dose of 107 mg/kg/day; type: functional

Structure (SMILES): COc1ccc2c(/C(=N/S(=O)(=O)c3ccc(Br)cc3)N(C)CC(=O)O)cccc2c1C(F)(F)F
inhibition [1]: 53% | inhibition [13]: inactive | inhibition [14]: inactive | inhibition [11]: 5%

Structure (SMILES): COc1ccc2c(/C(=N/S(=O)(=O)C(F)(F)F)N(C)CC(=O)O)cccc2c1C(F)(F)F
inhibition [15]: 94% | inhibition [16]: 69% | inhibition [13]: inactive | Inhibition [17]: 36% | inhibition [18]: inactive | Inhibition [12]: 71%

Structure (SMILES): COc1ccc2c(C(=O)N(CC(=O)O)C(=O)OC(C)C)cccc2c1C(F)(F)F
inhibition [24]: inactive | inhibition [25]: inactive | inhibition [26]: inactive | inhibition [11]: 35%

Structure (SMILES): COc1ccc2c(C(=S)N(C)CC(=O)O)cccc2c1C(F)(F)F [TOLRESTAT]
Inhibition [3]: 82% | inhibition in vivo at 6 mg/kg/day [27]: 80% | inhibition in vivo at 6 mg/kg/day [28]: 53% | Inhibition [17]: 76%

Structure (SMILES): COC(=O)N(CC(=O)O)C(=S)c1cccc2c(C(F)(F)F)c(OC)ccc12
inhibition [15]: 88% | inhibition [16]: 29% | inhibition [29]: inactive | Inhibition [3]: 61% | Inhibition [8]: 36% | inhibition in vivo at 51 mg/kg/day [30]: 80%

Second part, led by results:

inhibition [1]: 3%
Structure (SMILES): COc1ccc2c(C(=O)N(CC(=O)O)C(=O)N(C)C)cccc2c1C(F)(F)F
inhibition [2]: inactive | Inhibition [3]: 34% | inhibition [4]: inactive | inhibition in vivo at 100 mg/kg/day [5]: 21%

inhibition [1]: 86% | inhibition [11]: 57%
Structure (SMILES): COc1ccc2c(C(=O)N(C)CC(=O)O)cccc2c1C(F)(F)F
inhibition in vivo at 75 mg/kg/day [6]: 27% | inhibition in vivo at 25 mg/kg/day [7]: 33% | Inhibition [3]: 74% | Inhibition [8]: 27% | inhibition [9]: inactive | inhibition in vivo at 75 mg/kg/day [10]: 56% | Inhibition [12]: 89%

inhibition [1]: 97% | inhibition [11]: 82%
Structure (SMILES): COC(=O)N(CC(=O)O)C(=O)c1cccc2c(C(F)(F)F)c(OC)ccc12
Inhibition [3]: 58% | inhibition [4]: inactive | inhibition in vivo at 48 mg/kg/day [19]: 54%

inhibition [1]: 98% | inhibition [11]: 81%
Structure (SMILES): CCOC(=O)N(CC(=O)O)C(=O)c1cccc2c(C(F)(F)F)c(OC)ccc12
Inhibition [3]: 88% | Inhibition [8]: 51% | inhibition in vivo at 57 mg/kg/day [20]: 70% | inhibition in vivo at 97 mg/kg/day [21]: 83% | inhibition in vivo at 57 mg/kg/day [22]: 56% | inhibition in vivo at 97 mg/kg/day [23]: 90%

inhibition [1]: 96% | inhibition [11]: 89%
Structure (SMILES): COc1ccc2c(C(=O)N(C=O)CC(=O)O)cccc2c1C(F)(F)F
inhibition in vivo at 107 mg/kg/day [31]: 51% | Inhibition [3]: 65% | Inhibition [8]: 42% | inhibition in vivo at 107 mg/kg/day [32]: 82%
